Laboratory results taken from ChEMBL document CHEMBL4052833, “Design, Synthesis, and Biological Activity of New N-(Phenylmethyl)-benzoxazol-2-thiones as Macrophage Migration Inhibitory Factor (MIF) Antagonists: Efficacies in Experimental Pulmonary Hypertension” (J Med Chem, 2018).
Values after ≈ are worked out from the molar mass of the structure shown. Active and inactive are the calls of the source. The calls are words filed in the database; no cut-off is given here.

Assays:
DU-145 [1] = assay: Inhibition of cell survival in MIF dependent human DU145 cells at 100 uM after 24 hrs by MTT assay; type: functional; settings: for inhibition at 100 µM: DU-145, 24 h
Outline: (§1)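 DU-145 (RPMI) or iPAH endothelial cells (MCDB131) grown 24 h with 10% FCS, washed, then exposed 24 h serum-free to 10, 50 or 100 µM compound. MTT 5 mg/mL added for 6 h, medium removed, DMSO added, absorbance read at 590 nm.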

[2] = target: T1, Macrophage migration inhibitory factor (Homo sapiens, UniProt P14174); assay: Inhibition of recombinant human MIF tautomerase activity using 4-HPP as substrate preincubated for 15 mins followed by substrate addition measured after 360 secs
T1 sequence (P14174 whole entry): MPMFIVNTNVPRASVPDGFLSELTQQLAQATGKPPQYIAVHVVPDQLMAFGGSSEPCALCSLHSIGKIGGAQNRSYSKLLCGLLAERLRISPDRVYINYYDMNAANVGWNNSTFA
Outline: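 Recombinant human MIF (100 nM) preincubated 15 min with 8 inhibitor concentrations, 0–10 µM; 4-HPP substrate, pre-equilibrated overnight at 4°C in 50 mM ammonium acetate, added in 0.435 M boric acid pH 6.6 at room temperature. Absorbance increase at 305 nm followed over 0–360 s; Ki determined; at least 3 independent replicates.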

DU-145 [3] = assay: Induction of apoptosis in human DU145 cells assessed as increase in caspase 3/7 activity after 24 hrs by fluorescence based assay; type: functional, cell-based
Outline: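 DU-145 cells exposed to increasing doses for 24 h; caspase-3/7 activity measured by fluorogenic Apo-ONE read-out.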

Rattus norvegicus [4] = assay: Cardiotoxicity in MCT-induced pulmonary hypertension Wistar rat model assessed as effect on collagen area fraction in left ventricle at 30 mg/kg/day administered via oral gavage for 2 weeks starting from 2 weeks post MCT challenge measured post last dose by picrosirius red staining based assay; type: toxicity, organism-based; settings: in vivo, 336 h
Outline: (§2)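 Monocrotaline rat model as above (60 mg/kg s.c.; daily gavage 30 mg/kg/day for 2 weeks starting 2 weeks post-MCT, DMSO/propylene glycol/saline vehicle). Heart sections deparaffinized and stained with Picrosirius red for collagen; collagen area fraction scored in right and left ventricle myocardium against control rats.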

Rattus norvegicus [5] = assay: Anti-hypertensive activity in MCT-induced pulmonary hypertension Wistar rat model assessed as reduction in right ventricular hypertrophy at 30 mg/kg/day administered via oral gavage for 2 weeks starting from 2 weeks post MCT challenge measured post last dose; type: functional, organism-based
Outline: (§3)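 Young male Wistar rats (100 g) given single subcutaneous monocrotaline 60 mg/kg; from 2 weeks later, dosed daily by gavage for 2 weeks at 30 mg.kg.day-1 in 33% DMSO in propylene glycol:saline (68:32), or vehicle alone. Under isoflurane, jugular catheter advanced into pulmonary artery for pressure; cardiac output by thermodilution; RV hypertrophy as Fulton index.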

[6] = target: T2, Macrophage migration inhibitory factor (Homo sapiens) (UniProt P14174); assay: Inhibition of recombinant human MIF-induced AKT phosphorylation in idiopathic pulmonary arterial hypertension patient derived primary pulmonary endothelial cells by Western blot analysis
T2 sequence (whole entry): T1 sequence (P14174 whole entry)
Outline: (§4)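 iPAH-derived pulmonary endothelial cells stimulated with 50 ng/mL recombinant MIF (endotoxin <0.07 EU/µg) with increasing antagonist doses; lysed and sonicated in RIPA with protease/phosphatase inhibitors, 30 µg protein immunoblotted for pAKT/AKT and pERK1/2/ERK.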

[7] = Inhibition of cell survival in idiopathic pulmonary arterial hypertension patient derived primary pulmonary endothelial cells at 100 uM after 24 hrs by MTT assay; type: functional; settings: Homo sapiens; outline: as §1
Rattus norvegicus [8] = assay: Anti-hypertensive activity in MCT-induced pulmonary hypertension Wistar rat model assessed as reduction in mean pulmonary artery pressure at 30 mg/kg/day administered via oral gavage for 2 weeks starting from 2 weeks post MCT challenge measured post last dose; type: functional, organism-based; outline: as §3
DU-145 [9] = assay: Antiproliferative activity against human DU145 cells by BrdU-incorporation based time-resolved fluorescence analysis
Rattus norvegicus [10] = assay: Cardiotoxicity in MCT-induced pulmonary hypertension Wistar rat model assessed as induction of cardiac fibrosis at 30 mg/kg/day administered via oral gavage for 2 weeks starting from 2 weeks post MCT challenge measured post last dose by picrosirius red staining based assay; type: toxicity, organism-based; settings: in vivo, 336 h; outline: as §2
Rattus norvegicus [11] = assay: Anti-hypertensive activity in MCT-induced pulmonary hypertension Wistar rat model at 30 mg/kg/day administered via oral gavage for 2 weeks starting from 2 weeks post MCT challenge; type: functional, organism-based; outline: as §3
Rattus norvegicus [12] = assay: Toxicity in MCT-induced pulmonary hypertension Wistar rat model assessed as change in body weight at 30 mg/kg/day administered via oral gavage for 2 weeks starting from 2 weeks post MCT challenge; type: organism-based; settings: in vivo, 336 h; outline: as §3
[13] = target: T2, Macrophage migration inhibitory factor (Homo sapiens); assay: Inhibition of recombinant human MIF-induced ERK phosphorylation in idiopathic pulmonary arterial hypertension patient derived primary pulmonary endothelial cells by Western blot analysis; outline: as §4
DU-145 [14] = assay: Induction of apoptosis in human DU145 cells at 100 uM by TUNEL assay; type: functional, cell-based
DU-145 [15] = assay: Induction of apoptosis in human DU145 cells assessed as early apoptotic cells at 100 uM by Annexin V-FITC-staining based FACS analysis (reference value: 2.5%); type: functional
DU-145 [16] = assay: Induction of apoptosis in human DU145 cells assessed as viable cells at 100 uM by Annexin V-FITC-staining based FACS analysis (reference value: 94.9%); type: functional; settings: read-out: Activity
Rattus norvegicus [17] = assay: Cardioprotective activity in MCT-induced pulmonary hypertension Wistar rat model assessed as reversal of increased collagen fibers in endomysium at 30 mg/kg/day administered via oral gavage for 2 weeks starting from 2 weeks post MCT challenge measured post last dose by picrosirius red staining-based assay; type: functional, organism-based; outline: as §2
DU-145 [18] = assay: Inhibition of cell survival in MIF dependent human DU145 cells after 24 hrs by MTT assay; type: functional, cell-based; settings: DU-145, 24 h; outline: as §1
Rattus norvegicus [19] = assay: Toxicity in MCT-induced pulmonary hypertension Wistar rat model assessed as change in systemic blood pressure at 30 mg/kg/day administered via oral gavage for 2 weeks starting from 2 weeks post MCT challenge; type: organism-based; settings: in vivo, 336 h; outline: as §3
DU-145 [20] = assay: Induction of apoptosis in human DU145 cells assessed as late apoptotic cells at 100 uM by Annexin V-FITC-staining based FACS analysis (reference value: 2.34%); type: functional
Rattus norvegicus [21] = assay: Toxicity in MCT-induced pulmonary hypertension Wistar rat model assessed as change in heart rate at 30 mg/kg/day administered via oral gavage for 2 weeks starting from 2 weeks post MCT challenge; type: organism-based; settings: in vivo, 336 h; outline: as §3
[22] = Aqueous solubility in pH 7.4 PBS buffer at […] after 24 hrs; type: physicochemical
DU-145 [23] = assay: Induction of apoptosis in human DU145 cells assessed as necrotic cells at 100 uM by Annexin V-FITC-staining based FACS analysis (reference value: 0.22%); type: functional

## COc1ccc(Cn2c(=S)oc3ccc(C)cc32)cc1
DU-145 [1]
  inhibition at 100 µM: 36%

## CC(C)c1ccc2oc(=S)n(Cc3ccccc3)c2c1
DU-145 [1]
  inhibition: inactive
[2]
  Ki: 1000 to 3000 nM

## COc1ccc2oc(=S)n(Cc3cccc(O)c3)c2c1
DU-145 [1]
  inhibition at 100 µM: 16%

## Fc1ccc2oc(=S)n(Cc3ccccc3)c2c1
DU-145 [1]
  inhibition at 100 µM: 31%

## Cc1ccc2oc(=S)n(Cc3ccc(Cl)cc3)c2c1
DU-145 [1]
  inhibition at 100 µM: 22%

## CC(C)(C)c1ccc2oc(=S)n(Cc3ccccc3)c2c1
DU-145 [1]
  inhibition: inactive

## S=c1oc2ccccc2n1Cc1ccccc1
DU-145 [1]
  inhibition: inactive

## Cc1ccc2oc(=S)n(Cc3cccc(F)c3)c2c1
DU-145 [1]
  inhibition at 100 µM: 46%

## FC(F)(F)c1ccc2oc(=S)n(Cc3ccccc3)c2c1
DU-145 [1]
  inhibition at 100 µM: 48%

## COC(=O)CC1CC(c2ccc(O)cc2)=NO1 (configuration not stated)
DU-145 [1]
  inhibition at 100 µM: 8%

## Oc1cc(Cn2c(=S)oc3ccc(C(F)(F)F)cc32)ccc1F
DU-145 [3]
  Activity: Dose-dependent effect
DU-145 [1]
  inhibition at 100 µM: 84%
Rattus norvegicus [4]
  Activity: Non-Toxic
Rattus norvegicus [5]
  Activity: Active
[6]
  inhibition: Dose-dependent effect
[7]
  inhibition at 100 µM: 70%
Rattus norvegicus [8]
  Activity: Active
DU-145 [9]
  Activity: Dose-dependent effect
Rattus norvegicus [10]
  Activity: Non-Toxic
[2]
  Ki: 300 to 1000 nM
Rattus norvegicus [11]
  Activity: Active
Rattus norvegicus [12]
  Activity: Non-Toxic
[13]
  inhibition: Dose-dependent effect
DU-145 [14]
  Activity: Active
DU-145 [15]
  Activity: 16.7%
DU-145 [16]
  viability at 100 µM: 47.9%
Rattus norvegicus [17]
  Activity: Active
DU-145 [18]
  EC50: 60500 nM
Rattus norvegicus [19]
  Activity: Non-Toxic
DU-145 [20]
  Activity: 14.5%
Rattus norvegicus [21]
  Activity: Non-Toxic
[22]
  solubility at 24 h: 3 to 4 µM (≈ 1.03 to 1.37 µg/mL)
DU-145 [23]
  Activity: 20.8%

## Cc1ccc2oc(=S)n(Cc3cccc(O)c3)c2c1
DU-145 [1]
  inhibition at 100 µM: 46%
[2]
  Ki: 100 to 600 nM

## O=c1oc2ccc(C(F)(F)F)cc2n1Cc1ccc(F)c(O)c1
DU-145 [1]
  inhibition: inactive

## Cc1ccc2oc(=S)n(Cc3ccccc3C)c2c1
DU-145 [1]
  inhibition: inactive

## Cc1ccc2oc(=S)n(Cc3cccc([N+](=O)[O-])c3)c2c1
DU-145 [1]
  inhibition at 100 µM: 24%

## Cc1ccc2oc(=S)n(Cc3ccc([N+](=O)[O-])cc3)c2c1
DU-145 [1]
  inhibition at 100 µM: 13%

## Cc1ccc2c(c1)oc(=S)n2Cc1ccccc1
DU-145 [1]
  inhibition at 100 µM: 24%

## Cc1ccc2oc(=S)n(Cc3ccccc3Cl)c2c1
DU-145 [1]
  inhibition: inactive

## COc1cccc(Cn2c(=S)oc3ccc(C)cc32)c1
DU-145 [1]
  inhibition at 100 µM: 47%

## Cc1ccc2oc(=S)n(Cc3ccc(F)c(O)c3)c2c1
DU-145 [1]
  inhibition at 100 µM: 31%
[2]
  Ki: 2000 to 5000 nM

## Cc1cccc(Cn2c(=S)oc3ccc(C)cc32)c1
DU-145 [1]
  inhibition at 100 µM: 32%

## Cc1ccc(Cn2c(=S)oc3ccc(C)cc32)cc1
DU-145 [1]
  inhibition: inactive

## Cc1ccc2oc(=S)n(Cc3ccccc3[N+](=O)[O-])c2c1
DU-145 [1]
  inhibition at 100 µM: 14%

## Cc1ccc2oc(=S)n(Cc3ccccc3O)c2c1
DU-145 [1]
  inhibition: inactive

## Cc1cccc2oc(=S)n(Cc3ccccc3)c12
DU-145 [1]
  inhibition: inactive

## Cc1ccc2oc(=O)n(Cc3ccccc3)c2c1
DU-145 [1]
  inhibition: inactive

## COc1ccccc1Cn1c(=S)oc2ccc(C)cc21
DU-145 [1]
  inhibition at 100 µM: 29%

## Cc1ccc2oc(=S)n(Cc3ccccc3)c2c1
DU-145 [1]
  inhibition at 100 µM: 36%
[2]
  Ki: 1000 to 3000 nM

## Cc1ccc2oc(=S)n(Cc3ccc(F)cc3)c2c1
DU-145 [1]
  inhibition at 100 µM: 25%

## S=c1oc2ccc(Cl)cc2n1Cc1ccccc1
DU-145 [1]
  inhibition at 100 µM: 34%

## Cc1ccc2oc(=S)n(Cc3ccccc3F)c2c1
DU-145 [1]
  inhibition at 100 µM: 28%
